A word on the logP: it is the decadic logarithm of the partition coefficient of the neutral form, usually between octanol and water. The low end stands for lower lipophilicity, the high end for higher lipophilicity. A word on the pKa: it is the negative logarithm of the acid dissociation constant. A low value points to a stronger acid or weaker base. The term ED50 denotes the midpoint of the dose-response relation. Higher therefore signals weaker potency.

Consider 20 compounds from ChEMBL document CHEMBL1121654, “New antiarrhythmic agents. 6. Quantitative structure-activity relationships of aminoxylidides” (J Med Chem, 1981).

Data set [1] can be described thus: Compound was evaluated for -Log [fraction ionized x ED50 (protection)]. In kind it is ADME.
The nature of data set [2]: Partition coefficient (logP). In kind it is physicochemical. Conditions: octanol/water. The gist of the method: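 1-Octanol/water partition by titration: 10–40 mL aqueous test compound (1 mM) with 4–25 mL 1-octanol, stirred vigorously, titrated with 0.1 N NaOH; apparent pKa′ calculated, from which partition coefficient obtained.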
Data set [3] in a line: Dissociation constant (pKa). In kind it is physicochemical.
For data set [4], the species on record is Mus musculus. The data set is described as follows: Compound was evaluated for protection against tachycardia in mice. In kind it is functional. An outline of the steps: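 Mice given test agent, then chloroform-induced tachycardia (modified Lawson method); efficacy scored as percentage of mice protected at each dose. Doses stepped ≥0.15 log unit up/down to give low, medium and high protection incidence; ED50 (mmol/kg) by Berkson logit chi-square method.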

Data set [5] is filed under the species Mus musculus. Description: Compound was evaluated for ataxia in mice. In kind it is functional.
Data set [6] can be described thus: Therapeutic index is the ratio of ED50 (ataxia) to ED50 (protection) in mice. Conditions: mouse; read-out: TI.

Regarding `CCN(CC)CCC(=O)Nc1c(C)cccc1C`, the “p[BH+50]” value in data set [1] is reported as 0.9. Besides, in data set [2], the logP turned out to be 2.21. For the same compound, in data set [3], the pKa worked out at 8.83. For the same compound, the ED50 in the data set filed under Mus musculus [4] was determined as 130 µmol/kg; in the data set listed under Mus musculus [5], 210 µmol/kg. Moreover, in data set [6], the selectivity ratio was 1.6.
Turning to `Cc1cccc(C)c1NC(=O)CC(C)N` (configuration not stated), the “p[BH+50]” value in data set [1] is listed as 0.62. Further, the logP in data set [2] was determined as 0.84. This compound also gave a pKa in data set [3] of 8.71. For the same compound, the ED50 in the data set filed under Mus musculus [4] came out at 250 µmol/kg; in the data set filed under Mus musculus [5] it was 1640 µmol/kg. In addition, the selectivity ratio in data set [6] came out at 6.6.
Take `Cc1cccc(C)c1NC(=O)CCCC(C)N` (configuration not stated): the “p[BH+50]” value in data set [1] came to 0.72. The same compound yielded a logP in data set [2] of 1.41. Further, in data set [3], the pKa was determined as 9.79. Moreover, the ED50 was determined as 190 µmol/kg in the data set listed under Mus musculus [4] and 1170 µmol/kg in the data set listed under Mus musculus [5]. Further, the selectivity ratio in data set [6] turned out to be 6.2.
On to `CCN(CC)C(C)CCCC(=O)Nc1c(C)cccc1C` (configuration not stated), for which the “p[BH+50]” value in data set [1] is listed as 1. Moreover, the logP in data set [2] is 2.64. The pKa in data set [3] came out at 10.1. Also, the ED50 is 100 µmol/kg in the data set filed under Mus musculus [4] and 790 µmol/kg in the data set filed under Mus musculus [5]. Also, the selectivity ratio in data set [6] was 7.9.
Regarding `CCN(CC)CCCCCC(=O)Nc1c(C)cccc1C`, in data set [1], the “p[BH+50]” value was found to be 0.89. The compound further had a logP in data set [2] of 2.95. The compound also came in with a pKa in data set [3] of 10.2. Besides, the ED50 worked out at 130 µmol/kg in the data set filed under Mus musculus [4] and 670 µmol/kg in the data set filed under Mus musculus [5]. Besides, the selectivity ratio in data set [6] stood at 5.2.
Regarding `CCN(CC)CCCCC(=O)Nc1c(C)cccc1C`, in data set [1], the “p[BH+50]” value came out at 0.92. Further, the log partition coefficient (logP) in data set [2] came to 2.42. In data set [3], this compound registered a pKa of 9.96. Besides, the ED50 is 120 µmol/kg in the data set filed under Mus musculus [4] and 660 µmol/kg in the data set filed under Mus musculus [5]. Further, the selectivity ratio in data set [6] worked out at 5.5.
Turning to `CCN(CC)C(C)CC(=O)Nc1c(C)cccc1C` (configuration not stated), the “p[BH+50]” value in data set [1] is 1.31. Besides, the logP in data set [2] stood at 2.63. The compound further had a pKa in data set [3] of 9.03. Further, the ED50 in the data set filed under Mus musculus [4] is 50 µmol/kg; in the data set listed under Mus musculus [5], 90 µmol/kg. In addition, the selectivity ratio in data set [6] is 1.8.
On to `Cc1cccc(C)c1NC(=O)CCCN`, for which, in data set [1], the “p[BH+50]” value amounted to 0.1. The compound further came in with a log partition coefficient (logP) in data set [2] of 0.71. The pKa in data set [3] came to 9.35. In addition, the ED50 in the data set filed under Mus musculus [4] was found to be 800 µmol/kg; in the data set listed under Mus musculus [5], 3250 µmol/kg. Moreover, in data set [6], the selectivity ratio worked out at 4.1.
On to `Cc1cccc(C)c1NC(=O)CCCCCN`, for which, in data set [1], the “p[BH+50]” value is reported as 0.57. The logP in data set [2] stood at 1.29. The compound further had a pKa in data set [3] of 10.1. The ED50 in the data set filed under Mus musculus [4] was 270 µmol/kg; in the data set listed under Mus musculus [5] it was 2070 µmol/kg. In addition, the selectivity ratio in data set [6] worked out at 7.7.
Consider `CCN(CC)C(C)C(=O)Nc1c(C)cccc1C` (configuration not stated), for which, in data set [1], the “p[BH+50]” value was found to be 0.88. For the same compound, in data set [2], the logP is 2.73. The pKa in data set [3] amounted to 7.93. Further, the ED50 in the data set listed under Mus musculus [4] was found to be 170 µmol/kg; in the data set filed under Mus musculus [5], 130 µmol/kg. For the same compound, in data set [6], the selectivity ratio turned out to be 0.8.
Consider `CCN(CC)C(C)CCC(=O)Nc1c(C)cccc1C` (configuration not stated), for which the “p[BH+50]” value in data set [1] was determined as 0.68. In addition, the logP in data set [2] came out at 2.66. The compound further returned a pKa in data set [3] of 9.87. Moreover, the ED50 in the data set filed under Mus musculus [4] is 210 µmol/kg; in the data set filed under Mus musculus [5] it was 1150 µmol/kg. For the same compound, the selectivity ratio in data set [6] stood at 5.5.
As for `Cc1cccc(C)c1NC(=O)CCC(C)N` (configuration not stated), in data set [1], the “p[BH+50]” value turned out to be 0.45. This compound registered a logP in data set [2] of 1.08. The pKa in data set [3] amounted to 9.36. Further, the ED50 in the data set listed under Mus musculus [4] was 360 µmol/kg; in the data set listed under Mus musculus [5], 2660 µmol/kg. The selectivity ratio in data set [6] turned out to be 7.4.
For `CCN(CC)CCCC(=O)Nc1c(C)cccc1C`, the “p[BH+50]” value in data set [1] was determined as 0.86. The logP in data set [2] amounted to 2.06. For the same compound, the pKa in data set [3] was determined as 9.52. Besides, the 50% effective dose (ED50) in the data set listed under Mus musculus [4] amounted to 140 µmol/kg; in the data set filed under Mus musculus [5] it was 760 µmol/kg. The selectivity ratio in data set [6] amounted to 5.4.
With `Cc1cccc(C)c1NC(=O)C(C)N(C)C` (configuration not stated), the “p[BH+50]” value in data set [1] is 0.94. Besides, in data set [2], the logP was 1.53. This compound also showed a pKa in data set [3] of 7.33. In addition, the ED50 in the data set listed under Mus musculus [4] was 250 µmol/kg; in the data set filed under Mus musculus [5], 200 µmol/kg. Besides, the selectivity ratio in data set [6] came out at 0.8.
With `Cc1cccc(C)c1NC(=O)CCCCN`, in data set [1], the “p[BH+50]” value is listed as 0.51. The compound also had a lipophilicity (logP) in data set [2] of 1.02. The pKa in data set [3] came to 9.81. The results for the ED50 in the data set listed under Mus musculus [4] and in the data set filed under Mus musculus [5] were 310 µmol/kg and 1810 µmol/kg, respectively. Besides, the selectivity ratio in data set [6] is 5.8.
Take `CCN(CC)CCCCCCC(=O)Nc1c(C)cccc1C`: the “p[BH+50]” value in data set [1] is recorded as 1.4. In data set [2], this compound registered a logP of 3.48. The compound further came in with a pKa in data set [3] of 10.2. Moreover, the figures for the ED50 in the data set listed under Mus musculus [4] and in the data set filed under Mus musculus [5] were 40 µmol/kg and 830 µmol/kg, respectively. For the same compound, the selectivity ratio in data set [6] was determined as 21.
For the compound `Cc1cccc(C)c1NC(=O)CCN`, the “p[BH+50]” value in data set [1] was found to be 0.16. This compound also returned a logP in data set [2] of 0.62. In data set [3], this compound registered a pKa of 8.75. For the same compound, the results for the ED50 in the data set filed under Mus musculus [4] and in the data set listed under Mus musculus [5] were 720 µmol/kg and 2300 µmol/kg, respectively. For the same compound, in data set [6], the selectivity ratio stood at 3.2.
Take `Cc1cccc(C)c1NC(=O)CN` [GLYCINEXYLIDIDE]: the “p[BH+50]” value in data set [1] is recorded as 0.37. In data set [2], the logP was determined as 0.45. Further, the pKa in data set [3] stood at 7.42. In addition, the ED50 in the data set filed under Mus musculus [4] is 840 µmol/kg; in the data set listed under Mus musculus [5] it was 620 µmol/kg. The selectivity ratio in data set [6] was found to be 0.7.
Regarding `CCN(CC)CC(=O)Nc1c(C)cccc1C` [LIDOCAINE], the “p[BH+50]” value in data set [1] worked out at 0.88. In addition, the ED50 amounted to 210 µmol/kg in the data set filed under Mus musculus [4] and 180 µmol/kg in the data set listed under Mus musculus [5].
Regarding `Cc1cccc(C)c1NC(=O)C(C)N` (configuration not stated) [TOCAINIDE], the “p[BH+50]” value in data set [1] turned out to be 0.5. In data set [2], this compound gave a logP of 0.76. Besides, the pKa in data set [3] worked out at 7.54. The ED50 came out at 550 µmol/kg in the data set filed under Mus musculus [4] and 760 µmol/kg in the data set filed under Mus musculus [5]. Further, the selectivity ratio in data set [6] stood at 1.4.
